≈ marks a conversion by molar mass, not a printed value.

Consider ten compounds from PMC2964879 (Biochemistry, 2010).

Test [1] deals with T1, BasE (Acinetobacter baumannii, UniProt A0A0D5YGP3). The test can be described thus: Fluorescence polarization displacement assay, BasE-ATCC. Particulars: read-out: KD (FP) of the fluorescent probe. The test is classed as binding, A. baumannii ATCC17978. A general note: Fluorescence polarisation rises when a labelled molecule tumbles more slowly, as on binding a larger partner.

The target in test [2] is T1, BasE. The test can be described thus: Fluorescence polarization displacement assay, BasE-AB900. The test is classed as binding, A. baumannii AB900. Particulars: read-out: KD (FP) of the fluorescent probe.
Test [3] has as its target T1, BasE. The conditions noted are these: for kcat, fold decrease relative to DHB / specificity constant, fold lower than DHB: relative to DHB; for KM, fold change relative to DHB: relative to DHB (increase in KM).
The test system of test [4] is holo-BasF. The test can be described thus: ESI-TOF mass spectrometry of aryl acid loading onto holo-BasF by BasE. The test is classed as biochemical, A. baumannii AB900. Particulars: 50 μM holo-BasF, 200 nM BasE, 250 μM aryl acid, 16 hours. An outline of the steps:
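His-tagged BasF from A. baumannii AB900, expressed in E. coli, made holo in vitro with Sfp and CoA, then anion-exchange purified. Apo- and holo-BasF in the same buffer were reference samples. Samples were diluted in 50:50 water:acetonitrile with 0.1% formic acid and injected directly for ESI-TOF MS.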

Test [5] deals with A. baumannii. The test can be described thus: Antibacterial activity. The test is classed as cell-based.
For test [6], the target named is BasE. Particulars: read-out: dissociation constant Kia; nonvaried substrate in eq 2; cited from earlier work.
The test system of test [7] is BasE. The conditions noted are these: ATP-PPi exchange, saturating ATP; cited from earlier work.
The subject of test [8] is MbtA. The conditions noted are these: cited from earlier work.
Test [9] concerns the target T1, BasE. The test can be described thus: Kinetic inhibition experiments with the continuous coupled assay. The test is classed as biochemical, A. baumannii ATCC17978.
Test [10] deals with coupling enzymes inorganic pyrophosphatase and purine nucleoside phosphorylase. The test can be described thus: Counter-test on the coupling enzymes of the continuous assay. The test is classed as biochemical. The conditions noted are these: 200 μM; data not shown.
Test [11] relates to EntE. Particulars: cited from earlier work.

As to `Nc1ncnc2c1ncn2[C@@H]1O[C@H](COS(=O)(=O)NC(=O)c2ccccc2O)[C@@H](O)[C@H]1OCCOCCOCCNC(=O)c1ccc2c(c1)C(=O)OC21c2ccc(O)cc2Oc2cc(O)ccc21` [Compound 9, 2′-O-{2-[2-(2-{[(fluorescein-5-yl)carbonyl]amino}ethoxy)ethoxy]ethoxy}-5′-O-[N-(2-hydroxybenzoyl)sulfamoyl]adenosine], the Kd was determined as 84 ± 6 nM in test [1] and 144 ± 9 nM in test [2].

`O=C(O)c1ccccc1` [BA, benzoic acid]: in test [3], the “kcat, fold decrease relative to DHB” value is approximately 10 fold; the “specificity constant, fold lower than DHB” value is given as “three orders of magnitude”; the “KM, fold change relative to DHB” value is approximately 100 fold. Moreover, the loading result in test [4] is listed as “partial”.

Usually kcat stands for the number of substrate molecules converted per active site and unit of time at saturation. A word on the Km: it is the concentration of substrate that gives half-maximal velocity. `Nc1ncnc2c1ncn2[C@@H]1O[C@H](COP(=O)(O)OP(=O)(O)OP(=O)(O)O)[C@@H](O)[C@H]1O` [ATP]: in [3] (substrate of BasE, coupled assay, 25 °C, pH 8.0), the kcat came out at 2.8 ± 0.2 s⁻¹. The Michaelis-Menten constant (Km) in test [3] (substrate of BasE, coupled assay, 25 °C, pH 8.0, nonvaried substrates saturating) stood at 300 ± 71 µM.

Turning to `O=C(O)c1cccc(O)c1` [Compound 3-HBA, 3-hydroxy benzoic acid], the “specificity constant, fold lower than DHB” value in test [3] is 60 fold. Moreover, the loading result in test [4] is “partial”.

The MIC is the smallest concentration in the dilution series that meets the test's criterion for growth inhibition. Lower therefore signals a more susceptible organism. In the case of `CCCCCCCCCCCCc1cn(-c2nc(N)c3ncn([C@@H]4O[C@H](COS(=O)(=O)NC(=O)c5ccccc5O)[C@@H](O)[C@H]4O)c3n2)nn1` [Compound 7, 2-(4-n-dodecyl-1,2,3-triazol-1-yl)-5′-O-[N-(2-hydroxybenzoyl)sulfamoyl]adenosine], the MIC in test [5] (Acinetobacter baumannii) was approximately 15 µM (≈ 10.5 µg/mL). For the same compound, in test [5] (iron replete conditions), the antibacterial activity entry was “inactive”.

As for `O=C(O)c1cccc(O)c1O` [DHB, 2,3-dihydroxybenzoic acid], in test [6], the Kd was 2630 nM. For the same compound, in test [4], the loading result is “full”. In addition, in test [7], the Michaelis constant (Km) is 1.5 µM and the kcat was 3.5 s⁻¹.

Consider `Nc1nc(-c2ccccc2)nc2c1ncn2[C@@H]1O[C@H](COS(=O)(=O)NC(=O)c2ccccc2O)[C@@H](O)[C@H]1O` [5′-O-[N-(2-hydroxybenzoyl)sulfamoyl]-2-phenyladenosine], for which the binding constant entry in [8] was “subnanomolar”.

With `O=C(O)c1cc(-c2ccccc2)nc2c1cnn2Cc1ccncc1` [Compound 8, 6-phenyl-1-(pyridin-4-ylmethyl)-1H-pyrazolo[3,4-b]pyridine-4-carboxylic acid], the “modality of inhibition with respect to DHB and ATP” value in test [9] is listed as “competitive inhibition with respect to both substrates”. In addition, in test [9] (10 min pre-incubation at 25 °C, data not shown), the slow binding inhibition entry was “did not exhibit slow binding inhibition”. The “inhibition of the coupling enzymes” value in test [10] is “did not inhibit”.

For `Nc1ncnc2c1ncn2[C@@H]1O[C@H](COS(=O)(=O)NC(=O)c2cccc(O)c2O)[C@@H](O)[C@H]1O` [Compound 5, 5′-O-[N-(2,3-dihydroxybenzoyl)sulfamoyl]adenosine], the “antibacterial activity against A. baumannii” value in [5] (unpublished results, D. Wilson and C. Aldrich) is recorded as “do not possess any antibacterial activity”. The “inhibition of EntE (inhibition and dissociation constants, in words)” value in test [11] was “slow tight-binding picomolar inhibitors”.

For the compound `O=C(O)c1ccccc1O` [SAL, 2-hydroxybenzoic acid], in [3], the “kcat, fold decrease relative to DHB” value is approximately 3 fold; the “specificity constant, fold lower than DHB” value was “approximately 6 fold”; the “KM, fold change relative to DHB” value is “approximately 2 fold”. In [4], the loading result is on record as “partial”.
